Laboratory results published in ChEMBL document CHEMBL2163278, “α-Substituted β-oxa isosteres of fosmidomycin: synthesis and biological evaluation” (J Med Chem, 2012).
pIC50: −log10 of the molar value.

Experiments:
[1] = Inhibition of recombinant Plasmodium falciparum recombinant IspC using […]1-Deoxy-D-xylulose 5-phosphate substrate by photometric assay
In short: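 Enzyme IC50 from nonlinear regression of inhibition data; mean ± SD from nine or more data points.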

[2] = system: Plasmodium falciparum; assay: Antiplasmodial activity against chloroquine-sensitive Plasmodium falciparum 3D7 incubated for 3 days by HRP2 detection based ELISA method; assay type: functional, organism-based; details: 3D7, 72 h
In short: (§1)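 P. falciparum in continuous in vitro culture, growth inhibition assay. Each compound was tested in 12 serial dilutions, in duplicate. IC50 is the mean of at least two independent experiments.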

[3] = system: Plasmodium falciparum; assay: Antiplasmodial activity against chloroquine-resistant Plasmodium falciparum Dd2 incubated for 3 days by HRP2 detection based ELISA method; assay type: functional, organism-based; details: Dd2, 72 h; in short: as §1

SMILES | pIC50 [1] | pIC50 [2] | pIC50 [3]
Cc1ccc(C(OCC(=O)NO)P(=O)(O)O)cc1 (stereo not given) | 5.74 | < 4.30 | –
CN(O)C(=O)COC(c1ccc(F)c(F)c1)P(=O)(OCOC(=O)C(C)(C)C)OCOC(=O)C(C)(C)C (stereo not given) | – | 7.89 | 7.66
CCOC(=O)ON(C)C(=O)COC(c1ccc(F)c(F)c1)P(=O)(OCOC(=O)C(C)(C)C)OCOC(=O)C(C)(C)C (stereo not given) | – | 7.64 | 7.72
CCNC(=O)ON(C)C(=O)COC(c1ccc(F)c(F)c1)P(=O)(OCOC(=O)C(C)(C)C)OCOC(=O)C(C)(C)C (stereo not given) | – | 7.51 | 7.66
CN(O)C(=O)CCC(c1ccccc1)P(=O)(O)O (stereo not given) | 8.51 | – | –
Cc1ccc(C(CCC(=O)N(C)O)P(=O)(O)O)cc1 (stereo not given) | 7.85 | – | –
CN(O)C(=O)COC(c1ccccc1)P(=O)(O)O (stereo not given) | 7.43 | 5.92 | 6.15
CN(O)C(=O)COC(c1cccc2ccccc12)P(=O)(O)O (stereo not given) | 7.41 | 6.28 | 6.46
CN(O)C(=O)COC(c1ccc(F)cc1)P(=O)(O)O (stereo not given) | 7.57 | 6.32 | 6.46
CN(O)C(=O)COC(c1ccc(F)cc1F)P(=O)(O)O (stereo not given) | 7.19 | 5.89 | 5.92
CN(O)C(=O)COC(c1ccc(F)c(F)c1)P(=O)(O)O (stereo not given) | 7.92 | 6.27 | 6.89
CN(O)C(=O)COC(c1ccc(Cl)c(Cl)c1)P(=O)(O)O (stereo not given) | 7.85 | 6.62 | 6.85
Cc1ccc(C(OCC(=O)N(C)O)P(=O)(O)O)cc1 (stereo not given) | 7.60 | 6.74 | 6.72
CCN(O)C(=O)COC(c1ccccc1)P(=O)(O)O (stereo not given) | 6.68 | 5.09 | 5.42
O=C(COC(c1ccccc1)P(=O)(O)O)NO (stereo not given) | 5.82 | < 4.30 | –
O=C(COC(c1ccc(F)cc1F)P(=O)(O)O)NO (stereo not given) | 5.77 | < 4.30 | –
O=CN(O)CCCP(=O)(O)O [FOSMIDOMYCIN SODIUM] | – | 6.06 | 6.09
